Measurements: ChEMBL document CHEMBL1157800, “Hasubanan alkaloids with delta-opioid binding affinity from the aerial parts of Stephania japonica” (J Nat Prod, 2010)

Key:
Type in all cases: cell membranes
[1] = molecular target: Delta-type opioid receptor (Homo sapiens, UniProt P41143); assay: Displacement of [3H]deltorphin-2 from human delta opioid receptor expressed in HEK293 cell membrane
[2] = molecular target: Mu-type opioid receptor (Homo sapiens) (UniProt P35372); assay: Displacement of [3H]naloxone from mu opioid receptor expressed in CHO cell membrane at 10 uM
Chain of Mu-type opioid receptor (Homo sapiens) (P35372 whole entry): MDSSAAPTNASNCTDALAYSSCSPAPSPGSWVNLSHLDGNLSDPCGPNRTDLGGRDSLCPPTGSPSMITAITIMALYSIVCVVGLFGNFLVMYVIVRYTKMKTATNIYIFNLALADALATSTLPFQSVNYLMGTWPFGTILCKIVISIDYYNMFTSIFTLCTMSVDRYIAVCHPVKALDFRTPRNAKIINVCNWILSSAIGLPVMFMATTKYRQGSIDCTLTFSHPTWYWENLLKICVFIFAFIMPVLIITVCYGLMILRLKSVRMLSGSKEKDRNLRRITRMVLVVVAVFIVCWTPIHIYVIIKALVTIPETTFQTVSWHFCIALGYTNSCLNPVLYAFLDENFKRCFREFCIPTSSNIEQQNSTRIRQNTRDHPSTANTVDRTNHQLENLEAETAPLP
How it was run: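 Filtration binding with recombinant human µ receptor CHO cell membranes (0.017 mg/mL) and [3H]-naloxone (0.66 nM). Buffer: 50 mM Tris, 10 mM MgCl2, 1 mM EDTA, pH 7.4. Incubated 90 min, including 60 min shaking, at ca. 23 °C. Harvested onto PEI-presoaked GF/B mats, oven-dried at 50 °C, then liquid scintillation counted.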

[3] = molecular target: Kappa-type opioid receptor (Homo sapiens) (UniProt P41145); assay: Displacement of [3H]naloxone from kappa opioid receptor expressed in HEK293 cell membrane at 10 uM
Chain of Kappa-type opioid receptor (Homo sapiens) (P41145 whole entry): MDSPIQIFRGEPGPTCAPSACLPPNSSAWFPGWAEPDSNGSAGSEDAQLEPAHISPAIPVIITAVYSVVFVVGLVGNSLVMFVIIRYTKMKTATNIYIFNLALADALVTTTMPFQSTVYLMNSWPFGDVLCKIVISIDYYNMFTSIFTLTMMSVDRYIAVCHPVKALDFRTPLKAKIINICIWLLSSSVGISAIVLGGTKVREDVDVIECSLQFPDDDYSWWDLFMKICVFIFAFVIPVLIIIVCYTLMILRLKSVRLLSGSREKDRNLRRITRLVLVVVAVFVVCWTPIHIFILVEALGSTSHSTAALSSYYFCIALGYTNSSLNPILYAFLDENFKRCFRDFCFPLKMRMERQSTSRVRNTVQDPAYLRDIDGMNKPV

Chain of Delta-type opioid receptor (P41143 whole entry): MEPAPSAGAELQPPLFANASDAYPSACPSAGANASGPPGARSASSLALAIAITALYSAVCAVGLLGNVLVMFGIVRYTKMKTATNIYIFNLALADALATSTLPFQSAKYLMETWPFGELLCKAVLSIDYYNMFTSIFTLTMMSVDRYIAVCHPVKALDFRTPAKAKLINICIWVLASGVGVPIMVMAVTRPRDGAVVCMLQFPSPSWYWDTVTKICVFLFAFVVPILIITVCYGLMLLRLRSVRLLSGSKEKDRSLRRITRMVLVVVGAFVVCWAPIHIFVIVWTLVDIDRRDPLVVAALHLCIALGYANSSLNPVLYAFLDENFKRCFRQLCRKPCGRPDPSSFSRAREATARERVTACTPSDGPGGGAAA

| SMILES | IC50 [1] | inhibition [2] | inhibition [3] |
| --- | --- | --- | --- |
| COC1=C2[C@@H]3Cc4ccc(OC)c(O)c4[C@]2(CCN3)C[C@H](O)[C@@H]1O [SINOCOCULINE] | 37 µM | 54% | 0% |
| COc1ccc2c(c1O)[C@@]13CCN(C)[C@@]14C[C@@H]2O[C@]4(OC)[C@@H](O)[C@@H](OC(=O)/C=C/c1ccccc1)C3 | 2.5 µM | 54% | 0% |
| COc1ccc2c(c1O)[C@@]13CCN(C)[C@@]14C[C@@H]2O[C@]4(O)[C@@H](OC)[C@@H](O)C3 [LONGANINE] | 0.7 µM | 68% | 0% |
| COc1ccc2c(c1O)[C@@]13CCN(C)[C@@]14C[C@@H]2O[C@]4(OC)[C@@H](OC)[C@@H](O)C3 | 2.1 µM | 68% | 0% |
| COC1=C(OC)[C@]23CCc4ccc(OC)c(O)c4[C@]2(CCN3C)CC1=O [AKNADININE] | 46 µM | 68% | 0% |
| COC1=CC[C@]23CCN(C)[C@@]24C[C@H](O[C@@]14O)c1ccc(OC)c(O)c13 [PROSTEPHABYSSINE] | 5.5 µM | 67% | 0% |
| COc1ccc(/C=C/C(=O)O[C@H]2C[C@]34CCN(C)[C@@]35C[C@H](O[C@]5(OC)[C@H]2OC)c2ccc(OC)c(O)c24)cc1O | 11.3 µM | 56% | 0% |
| COc1ccc2c(c1O)[C@@]13CC(=O)N(C)[C@@]14C[C@@H]2O[C@]4(OC)[C@@H](OC)[C@@H](OC(=O)/C=C/c1ccccc1)C3 | 5.1 µM | 74% | 0% |
| COC1=C(OC)[C@]23CCc4ccc(OC)c(O)c4[C@@]2(CC1=O)CC(=O)N3C | 17 µM | 49% | 0% |
